Measured values taken from ChEMBL document CHEMBL3244080, “Structure-activity correlations for a series of antiallergy agents. Oxanilic, quinaldic, and benzopyran-2-carboxylic acids” (1978).

Tested on: Rattus norvegicus
Assay: Antiallergic activity in iv dosed Sprague-Dawley rat assessed as inhibition of egg albumin-induced passive cutaneous anaphylaxis
Type: functional
Settings: for ED50: Rattus norvegicus, Sprague-Dawley, iv
How it was run: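 Rat passive cutaneous anaphylaxis; drug given iv as its tris(hydroxymethyl)aminomethane (THAM) salt solution at the moment of antigen challenge. Percent inhibition of the PCA reaction measured at three or more trial doses; ED50 = dose giving 50% inhibition of the anaphylactic reaction.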

`Nc1ccc2nc(C(=O)O)cc(O)c2c1` was tested, and the Activity_index was 9.9 and the ED50 was 48.3 µmol/kg.

`COc1ccc2nc(C(=O)O)cc(O)c2c1` gave an Activity_index of 9.4 and an ED50 of 82.2 µmol/kg.

`O=C(O)C(=O)Nc1ccccc1` showed an Activity_index of 8.3 and an ED50 of 245 µmol/kg.

With `N#Cc1ccc(NC(=O)C(=O)O)cc1` the Activity_index was 10.1 and the ED50 was 40.5 µmol/kg.

`N#Cc1ccccc1NC(=O)C(=O)O` showed an Activity_index of 11.5 and an ED50 of 10.1 µmol/kg.

In the case of `N#Cc1cccc(NC(=O)C(=O)O)c1`, the Activity_index is reported as 12.6 and the ED50 is reported as 3.38 µmol/kg.

`N#Cc1cc(NC(=O)C(=O)O)ccc1Cl` showed an Activity_index of 13.1 and an ED50 of 2.06 µmol/kg.

For `N#Cc1ccc(Cl)c(NC(=O)C(=O)O)c1`, the Activity_index was 13.3 and the ED50 was 1.74 µmol/kg.

`N#Cc1cc(C#N)cc(NC(=O)C(=O)O)c1` gave an Activity_index of 14 and an ED50 of 0.84 µmol/kg.

`Nc1ccc2oc(C(=O)O)cc(=O)c2c1` gave an Activity_index of 10 and an ED50 of 43.5 µmol/kg.

`O=C(O)c1cc(=O)c2cc([N+](=O)[O-])ccc2o1` was tested, and the Activity_index was 11.9 and the ED50 was 6.48 µmol/kg.

`O=C(O)c1cc(=O)c2c(OCC(O)COc3cccc4oc(C(=O)O)cc(=O)c34)cccc2o1` [CROMOLYN SODIUM] gave an ED50 of 6.1 µmol/kg.

Compound `O=C(O)c1cc(=O)c2ccccc2[nH]1` [TRANSTORINE] has an Activity_index of 10.1 and an ED50 of 42.4 µmol/kg.

In the case of `O=C(O)c1cc(O)c2cccc(O)c2n1` [XANTHURENATE], the Activity_index is reported as 9.1 and the ED50 is reported as 114 µmol/kg.
